ChEMBL document CHEMBL1157556, “Synthesis and biological screening of a combinatorial library of beta-chlorovinyl chalcones as anticancer, anti-inflammatory and antimicrobial agents” (Bioorg Med Chem, 2010)
Values after ≈ are worked out from the molar mass of the structure shown.

Columns and labels:
THP-1 [1] = experiment: Antiinflammatory activity in human THP1 cells assessed as inhibition of LPS-induced IL6 release at 10 uM after 24 hrs by ELISA; type: functional; details: THP-1, 24 h
Summary of the method: (§1)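 THP-1 cells grown in RPMI 1640 with 10% FBS, penicillin and streptomycin, then PMA-differentiated. Compounds in 0.5% DMSO preincubated 30 min at 37 °C before LPS (E. coli 0127:B8) stimulation. TNF-α and IL-6 release measured by kit per the manufacturer (BD Biosciences). Percent inhibition calculated relative to control. Dexamethasone 1 µM as reference.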

THP-1 [2] = experiment: Antiinflammatory activity in human THP1 cells assessed as inhibition of LPS-induced TNFalpha release at 10 uM after 24 hrs by ELISA; type: functional; details: THP-1, 24 h; summary of the method: as §1
THP-1 [3] = experiment: Cytotoxicity against human THP1 cells assessed as CCK8 release at 10 uM after 24 hrs by ELISA; type: cell-based; details: thp-1, 24 h
Summary of the method: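 Same THP-1 cytokine-assay cells, with compounds in 0.5% DMSO and LPS stimulation, were scored in parallel for cytotoxicity by CCK-8.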

ACHN = experiment: Anticancer activity against human ACHN cells at 10 uM after 48 hrs by propidium iodide fluorescence assay; type: functional
Summary of the method: (§2)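 Propidium iodide DNA-fluorescence assay. Seeding 3000–7500 cells/well, 24 h recovery at 37 °C in 5% CO₂. Compounds in 0.1% DMSO added to triplicate wells at 10 µM. Flavopiridol 700 nM and gemcitabine 500 nM as reference inhibitors. Plates frozen at −80 °C for 24 h, thawed to room temperature, fluorescence read at excitation 530 nm and emission 620 nm. Percent cytotoxicity calculated.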

PANC-1 = experiment: Anticancer activity against human PANC1 cells at 10 uM after 48 hrs by propidium iodide fluorescence assay; type: functional; summary of the method: as §2
Calu-1 = experiment: Anticancer activity against human Calu1 cells at 10 uM after 48 hrs by propidium iodide fluorescence assay; type: functional; summary of the method: as §2
NCI-H460 = experiment: Anticancer activity against human H460 cells at 10 uM after 48 hrs by propidium iodide fluorescence assay; type: functional; summary of the method: as §2
HCT-116 = experiment: Anticancer activity against human HCT116 cells at 10 uM after 48 hrs by propidium iodide fluorescence assay; type: functional; summary of the method: as §2
Escherichia coli [4] = experiment: Antibacterial activity against Escherichia coli MTCC 1650 after 24 hrs; type: functional; details: MTCC 1650, 24 h
Summary of the method: (§3)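 Agar well diffusion on Mueller Hinton agar seeded with 0.1 mL of a 10⁵ cfu/mL suspension in 0.85% saline. Compounds dissolved in DMSO, final concentrations 25–250 µg/mL, 0.1 mL loaded per 6 mm well. DMSO (1%) control; tetracycline (10 µg/mL) reference. Duplicate plates incubated 24 h at 37 °C. Inhibition zone read in mm. MIC taken as lowest concentration giving complete growth inhibition.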

Proteus vulgaris [5] = experiment: Antibacterial activity against Proteus vulgaris MTCC 1771 after 24 hrs; type: functional; details: MTCC 1771, 24 h; summary of the method: as §3
Klebsiella pneumoniae [6] = experiment: Antibacterial activity against Klebsiella pneumoniae NCIM 2957 after 24 hrs; type: functional; details: NCIM 2957, 24 h; summary of the method: as §3
Staphylococcus aureus [7] = experiment: Antibacterial activity against Staphylococcus aureus MTCC 96 after 24 hrs; type: functional; details: MTCC 96, 24 h; summary of the method: as §3
Bacillus subtilis [8] = experiment: Antibacterial activity against Bacillus subtilis MTCC 1789 after 24 hrs; type: functional; details: MTCC 1789, 24 h; summary of the method: as §3
Escherichia coli [9] = experiment: Antibacterial activity against Escherichia coli MTCC 1650 at 50 ug/ml after 24 hrs agar diffusion method; type: functional; details: MTCC 1650, 24 h, read-out: IZ; summary of the method: as §3
Proteus vulgaris [10] = experiment: Antibacterial activity against Proteus vulgaris MTCC 1771 at 50 ug/ml after 24 hrs agar diffusion method; type: functional; details: MTCC 1771, 24 h, read-out: IZ; summary of the method: as §3
Klebsiella pneumoniae [11] = experiment: Antibacterial activity against Klebsiella pneumoniae NCIM 2957 at 50 ug/ml after 24 hrs agar diffusion method; type: functional; details: NCIM 2957, 24 h, read-out: IZ; summary of the method: as §3
Staphylococcus aureus [12] = experiment: Antibacterial activity against Staphylococcus aureus MTCC 96 at 50 ug/ml after 24 hrs agar diffusion method; type: functional; details: MTCC 96, 24 h, read-out: IZ; summary of the method: as §3
Bacillus subtilis [13] = experiment: Antibacterial activity against Bacillus subtilis MTCC 1789 at 50 ug/ml after 24 hrs agar diffusion method; type: functional; details: MTCC 1789, 24 h, read-out: IZ; summary of the method: as §3
Aspergillus niger = experiment: Antifungal activity against Aspergillus niger MTCC 1781 at 100 ug/ml after 48 hrs agar diffusion method; type: functional; details: MTCC 1781, 48 h, read-out: IZ
Summary of the method: (§4)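 Fungal spore suspensions in sterile distilled water adjusted to 10⁶ cfu/mL; 0.1 mL spread on Sabouraud dextrose agar. Wells of 6 mm filled with 0.1 mL compound dilution in DMSO. DMSO (1%) control; nystatin (30 µg/mL) reference. Duplicate plates incubated at 28 °C for 48 h. Activity read as inhibition zone diameter in mm.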

Aspergillus flavus = experiment: Antifungal activity against Aspergillus flavus MTCC 2501 at 100 ug/ml after 48 hrs agar diffusion method; type: functional; details: MTCC 2501, 48 h, read-out: IZ; summary of the method: as §4
Trichoderma viride = experiment: Antifungal activity against Trichoderma viride MTCC 167 at 100 ug/ml after 48 hrs agar diffusion method; type: functional; details: MTCC 167, 48 h, read-out: IZ; summary of the method: as §4
Candida albicans = experiment: Antifungal activity against Candida albicans MTCC 227 at 100 ug/ml after 48 hrs agar diffusion method; type: functional; details: MTCC 227, 48 h, read-out: IZ; summary of the method: as §4
Penicillium chrysogenum = experiment: Antifungal activity against Penicillium chrysogenum MTCC 1996 at 100 ug/ml after 48 hrs agar diffusion method; type: functional; details: MTCC 1996, 48 h, read-out: IZ; summary of the method: as §4

Row | Compound | inhibition at 10 µM (THP-1 [1]) | inhibition at 10 µM (THP-1 [2]) | Activity (THP-1 [3]) | Activity (ACHN) | Activity (PANC-1) | Activity (Calu-1) | Activity (NCI-H460) | Activity (HCT-116) | MIC (Escherichia coli [4]) | MIC (Proteus vulgaris [5]) | MIC (Klebsiella pneumoniae [6]) | MIC (Staphylococcus aureus [7]) | MIC (Bacillus subtilis [8]) | zone of inhibition at 50 µg/mL (Escherichia coli [9]) | zone of inhibition at 50 µg/mL (Klebsiella pneumoniae [11]) | zone of inhibition at 100 µg/mL (Aspergillus niger) | zone of inhibition at 100 µg/mL (Aspergillus flavus) | zone of inhibition at 100 µg/mL (Trichoderma viride) | zone of inhibition at 100 µg/mL (Candida albicans) | zone of inhibition at 100 µg/mL (Penicillium chrysogenum) | further results
1 | COc1ccc(C(=O)/C=C/C=C(\Cl)c2ccc(Br)cc2)c(OC)c1 | 36% | 0% | 0% | 39% | 33% | 27% | 16% | 22% | 50 µg/mL (≈ 123 µM) | 50 µg/mL (≈ 123 µM) | 50 µg/mL (≈ 123 µM) | 50 µg/mL (≈ 123 µM) | 50 µg/mL (≈ 123 µM) | 13 mm | 18 mm | 12 mm | 18 mm | 16 mm | 12 mm | 16 mm | zone of inhibition at 50 µg/mL (Proteus vulgaris [10]): 10 mm; zone of inhibition at 50 µg/mL (Staphylococcus aureus [12]): 12 mm; zone of inhibition at 50 µg/mL (Bacillus subtilis [13]): 16 mm
2 | COc1ccc(C(=O)/C=C/C=C(\Cl)c2ccc(OC)cc2)cc1 | 11% | 2% | 0% | 28% | 16% | 38% | 19% | 16% | 50 µg/mL (≈ 152 µM) | 50 µg/mL (≈ 152 µM) | 50 µg/mL (≈ 152 µM) | 50 µg/mL (≈ 152 µM) | 50 µg/mL (≈ 152 µM) | 17 mm | 12 mm | 14 mm | 14 mm | 14 mm | 11 mm | 15 mm | zone of inhibition at 50 µg/mL (Staphylococcus aureus [12]): 12 mm
3 | COc1ccc(C(=O)/C=C/C=C(\Cl)c2ccc(Cl)cc2)cc1 | 95% | 67% | 28% | 35% | 30% | 32% | 33% | 29% | 50 µg/mL (≈ 150 µM) | 50 µg/mL (≈ 150 µM) | 50 µg/mL (≈ 150 µM) | 50 µg/mL (≈ 150 µM) | 50 µg/mL (≈ 150 µM) |  | 10 mm | 13 mm | 12 mm | 12 mm | 10 mm | 12 mm | 
